Source: ChEMBL document CHEMBL4673269, “Discovery of S64315, a Potent and Selective Mcl-1 Inhibitor” (J Med Chem, 2020)
Activity calls are given as the source filed them. The calls are words filed in the database; no cut-off is given here.

What was measured:
THP-1 = assay: Antiproliferative activity against human THP-1 assessed as reduction in cell viability incubated for 3 days by Cell Titer Blue assay; assay type: functional, cell-based; conditions: time 3.0 day
AMO1 [1] = assay: Antitumor activity against human AMO1 xenografted in CB-17 SCID mouse assessed as tumor regression at 12.5 mg/kg, iv administered for 5 consecutive days and observed upto day 35 post last dose; assay type: functional, organism-based; conditions: time 35.0 day
Outline: (§1)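 Female CB-17 SCID mice, 6−7 weeks old. 5 × 10⁶ AMO-1 cells in growth medium/Matrigel 50:50 injected subcutaneously in the right flank. Randomised at about 200 mm³, n = 8 to 10 per group. Dosed iv in 20% HPbCD–25 mM HCl, daily for 5 days or weekly for 4 weeks. Calipers 2−3 times weekly; volume = length × width²/2. TGI computed from median change in volume versus control; delay judged at median volume 500 mm³.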

Cytochrome P450 3A4 = Cytochrome P450 3A4 (Homo sapiens, UniProt P08684); assay: Inhibition of CYP3A4 (unknown origin); assay type: ADME
Sequence of Cytochrome P450 3A4 (P08684 whole entry): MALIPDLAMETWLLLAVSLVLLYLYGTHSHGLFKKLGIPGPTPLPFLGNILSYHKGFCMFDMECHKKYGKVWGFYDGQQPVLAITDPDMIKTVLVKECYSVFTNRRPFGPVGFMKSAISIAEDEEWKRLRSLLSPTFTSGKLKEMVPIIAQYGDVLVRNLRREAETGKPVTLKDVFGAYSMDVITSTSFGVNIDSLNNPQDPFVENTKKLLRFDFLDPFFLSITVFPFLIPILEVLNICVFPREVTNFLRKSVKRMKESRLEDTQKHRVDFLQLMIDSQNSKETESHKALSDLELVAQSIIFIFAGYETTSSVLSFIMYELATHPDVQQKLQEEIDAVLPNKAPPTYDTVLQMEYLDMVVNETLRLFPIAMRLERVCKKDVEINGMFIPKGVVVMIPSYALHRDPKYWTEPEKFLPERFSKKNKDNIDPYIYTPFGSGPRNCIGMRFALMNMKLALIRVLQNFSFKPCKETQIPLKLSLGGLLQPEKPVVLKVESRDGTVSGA
Outline: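 High-throughput drug-drug interaction screen using human CYP450-transfected cells; IC50 determined for CYP3A4 inhibition.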

AMO1 [2] = assay: Antitumor activity against human AMO1 cells xenografted in CB-17 SCID mouse assessed as maximum tumor growth inhibition at […] mg/kg, iv administered as bolus dose for 5 consecutive days measured on day 4 relative to control; assay type: functional; parameters: scale not given: the % may be the effect or the level left; conditions: time 5 day
[3] = Plasma protein binding in mouse assessed as unbound fraction; assay type: ADME, cell-free
PL21 = assay: Antiproliferative activity against human PL21 assessed as reduction in cell viability incubated for 3 days by Cell Titer Blue assay; assay type: functional; conditions: time 3.0 day
[4] = target: Bcl-2-like protein 1 (Homo sapiens) (UniProt Q07817); assay: Displacement of Bax BH3 domain from FLAG-tagged Bcl-xl (unknown origin) expressed in human Hela cells at 30 to 300 nM incubated for 2 hrs by immunoprecipitation assay; assay type: cell-based; conditions: dose 30-300 nM
Sequence of Bcl-2-like protein 1 (Homo sapiens) (Q07817 whole entry, the tested form may be a part): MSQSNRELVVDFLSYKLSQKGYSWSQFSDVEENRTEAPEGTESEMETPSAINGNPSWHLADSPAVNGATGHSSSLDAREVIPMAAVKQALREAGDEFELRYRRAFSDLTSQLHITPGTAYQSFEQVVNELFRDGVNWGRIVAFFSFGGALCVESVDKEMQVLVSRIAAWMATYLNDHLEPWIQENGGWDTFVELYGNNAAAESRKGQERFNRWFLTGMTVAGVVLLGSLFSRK
Outline: (§2)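 HeLa cells in DMEM with 10% FCS were transiently transfected with Flag-tagged Mcl-1, Bcl-xL or Bcl-2 vectors. 24 h later they were treated for 2 h and lysed (Hepes pH 7.5, 150 mM KCl, MgCl₂, EDTA, 0.4% Triton X100). Cleared lysates were immunoprecipitated with anti-Flag M2 beads. Inputs and IPs were immunoblotted for endogenous Bax, Bak and Flag.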

NCI-H929 = assay: Induction of apoptosis in human H929 cells assessed as induction of PARP cleavage incubated for 6 hrs by immunodetection analysis; assay type: functional, cell-based; conditions: dose 1-3000 nM
Outline: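 H929 cells in RPMI 1640 with 10% FBS were seeded at 2 × 10⁶ cells per 35 mm dish. After 24 h they were exposed to compound for 6 h, then lysed (Hepes pH 7.4, KCl, MgCl₂, EDTA, 1% NP40). 5 μg lysate was assayed for cleaved PARP with the MSD apoptosis panel, read as RLU. Two independent biological experiments.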

Cytochrome P450 2C8 = Cytochrome P450 2C8 (Homo sapiens, UniProt P10632); assay: Drug metabolism assessed as CYP2C8 (unknown origin) mediated metabolism; assay type: ADME
Sequence of Cytochrome P450 2C8 (P10632 whole entry): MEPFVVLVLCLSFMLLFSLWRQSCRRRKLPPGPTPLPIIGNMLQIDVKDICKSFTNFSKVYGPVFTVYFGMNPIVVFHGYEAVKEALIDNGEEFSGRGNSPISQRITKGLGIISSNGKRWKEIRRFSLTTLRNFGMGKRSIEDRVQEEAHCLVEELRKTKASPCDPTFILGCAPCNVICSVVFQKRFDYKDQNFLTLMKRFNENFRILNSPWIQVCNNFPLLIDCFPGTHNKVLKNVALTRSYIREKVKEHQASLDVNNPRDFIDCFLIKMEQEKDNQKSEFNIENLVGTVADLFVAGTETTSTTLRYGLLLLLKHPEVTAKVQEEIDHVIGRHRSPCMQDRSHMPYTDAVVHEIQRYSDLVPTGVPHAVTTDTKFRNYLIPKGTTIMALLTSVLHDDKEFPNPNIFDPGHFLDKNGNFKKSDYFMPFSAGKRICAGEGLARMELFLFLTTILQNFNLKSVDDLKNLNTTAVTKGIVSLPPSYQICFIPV

SU-DHL-1 = assay: Antiproliferative activity against human SU-DHL1 assessed as reduction in cell viability incubated for 3 days by Cell Titer Blue assay; assay type: functional, cell-based; conditions: time 3.0 day
Daudi = assay: Antiproliferative activity against human Daudi assessed as reduction in cell viability incubated for 3 days by Cell Titer Blue assay; assay type: functional, cell-based; conditions: time 3.0 day
NOMO-1 = assay: Antiproliferative activity against human NOMO1 assessed as reduction in cell viability incubated for 3 days by Cell Titer Blue assay; assay type: functional, cell-based; conditions: time 3.0 day
MINO = assay: Antiproliferative activity against human Mino assessed as reduction in cell viability incubated for 3 days by Cell Titer Blue assay; assay type: functional; conditions: time 3.0 day
OCI-AML2 = assay: Antiproliferative activity against human OCI-AML2 assessed as reduction in cell viability incubated for 3 days by Cell Titer Blue assay; assay type: functional, cell-based; conditions: time 3.0 day
[5] = Clearance in mouse at 12.5 mg/kg, iv formulated with 20 % HPBCD in water/ […]; assay type: ADME, organism-based; conditions: in vivo
AMO1 [6] = assay: Antitumor activity against human AMO1 xenografted in CB-17 SCID mouse assessed as tumor growth inhibition at 12.5 mg/kg, iv administered daily measured on day 10; assay type: functional; conditions: 240 h, read-out: TGI; outline: as §1
MOLM-13 = assay: Antiproliferative activity against human MOLM13 assessed as reduction in cell viability incubated for 3 days by Cell Titer Blue assay; assay type: functional, cell-based; conditions: time 3.0 day
AMO1 [7] = assay: Antitumor activity against human AMO1 cells xenografted in CB-17 SCID mouse assessed as tumor growth inhibition at […] mg/kg, iv administered for 5 consecutive days measured on day 4 relative to control; assay type: functional; conditions: 120 h, time 5 day, read-out: TGI
AMO1 [8] = assay: Antitumor activity against human AMO1 xenografted in CB-17 SCID mouse assessed as tumor growth inhibition at 12.5 mg/kg, iv administered weekly for upto week 4 measured post last dose measured on day 10; assay type: functional; conditions: time 4 weeks, read-out: TGI; outline: as §1
[9] = Terminal half-life in mouse at […] mg/kg, iv formulated with 20 % HPBCD in water/ […]% HCl; assay type: ADME, organism-based; conditions: in vivo, read-out: beta t1/2 (converted)
AMO1 [10] = assay: Antitumor activity against human AMO1 xenografted in CB-17 SCID mouse assessed as maximum tumor growth inhibition at […] mg/kg, iv administered for 5 consecutive days measured post-last dose; assay type: functional; parameters: scale not given: the % may be the effect or the level left; conditions: time 5 day
SUD4 = assay: Antiproliferative activity against human SU-DHL4 assessed as reduction in cell viability incubated for 3 days by Cell Titer Blue assay; assay type: functional, cell-based; conditions: time 3.0 day
HuT78 = assay: Antiproliferative activity against human HUT78 assessed as reduction in cell viability incubated for 3 days by Cell Titer Blue assay; assay type: functional, cell-based; conditions: time 3.0 day
OCI-Ly7 = assay: Antiproliferative activity against human OCI-LY7 assessed as reduction in cell viability incubated for 3 days by Cell Titer Blue assay; assay type: functional, cell-based; conditions: time 3.0 day
[11] = target: Apoptosis regulator Bcl-2 (Homo sapiens) (UniProt P10415); assay: Displacement of Bak BH3 domain from FLAG-tagged Bcl-2 (unknown origin) expressed in human Hela cells at 30 to 300 nM incubated for 2 hrs by immunoprecipitation assay; assay type: cell-based; conditions: dose 30-300 nM; outline: as §2
Sequence of Apoptosis regulator Bcl-2 (Homo sapiens) (P10415 whole entry, the tested form may be a part): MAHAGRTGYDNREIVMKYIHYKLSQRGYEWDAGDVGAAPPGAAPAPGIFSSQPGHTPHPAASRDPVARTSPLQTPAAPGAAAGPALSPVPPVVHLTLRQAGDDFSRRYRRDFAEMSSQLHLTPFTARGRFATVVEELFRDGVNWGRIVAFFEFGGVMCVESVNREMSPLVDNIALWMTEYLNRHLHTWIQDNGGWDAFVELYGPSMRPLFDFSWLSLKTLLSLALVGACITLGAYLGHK

AMO1 [12] = assay: Antitumor activity against human AMO1 xenografted in CB-17 SCID mouse assessed as maximum tumor growth inhibition at 3.125 mg/kg, iv administered for 5 consecutive days measured post-last dose; assay type: functional; parameters: scale not given: the % may be the effect or the level left; conditions: time 5 day; outline: as §1
AMO1 [13] = assay: Antitumor activity against human AMO1 xenografted in CB-17 SCID mouse assessed as tumor growth inhibition administered intravenously for 5 consecutive days measured post-last dose; assay type: functional; conditions: time 5.0 day; outline: as §1
[14] = target: Apoptosis regulator Bcl-2 (Homo sapiens) (UniProt P10415); assay: Displacement of Bax BH3 domain from FLAG-tagged Bcl-2 (unknown origin) expressed in human Hela cells at 30 to 300 nM incubated for 2 hrs by immunoprecipitation assay; assay type: cell-based; conditions: dose 30-300 nM; outline: as §2
HL-60 = assay: Antiproliferative activity against human HL60 assessed as reduction in cell viability incubated for 3 days by Cell Titer Blue assay; assay type: functional, cell-based; conditions: time 3.0 day
AMO1 [15] = assay: Antitumor activity against human AMO1 cells xenografted in CB-17 SCID mouse assessed as time to reach tumor volume of 500 mm3 at […] mg/kg, iv administered as bolus dose for 5 consecutive days; assay type: functional; conditions: time 5 day
[16] = Plasma protein binding in human assessed as unbound fraction; assay type: ADME, cell-free

**Q.** Which Activity (THP-1) does the source give for COc1ccccc1-c1nccc(COc2ccccc2C[C@@H](Oc2ncnc3sc(-c4ccc(F)cc4)c(-c4ccc(OCCN5CCN(C)CC5)c(Cl)c4C)c23)C(=O)O)n1 here?
**A.** Active

**Q.** What about the Activity (AMO1 [1]) of the same molecule?
**A.** Active

**Q.** What about the IC50 (Cytochrome P450 3A4) of the same molecule?
**A.** 1.8 µM

**Q.** And the Activity (AMO1 [2])?
**A.** 189.5%

**Q.** And the Fu [3]?
**A.** 0.04%

**Q.** And the Activity (PL21)?
**A.** Active

**Q.** And the Activity [4]?
**A.** inactive

**Q.** And the Activity (NCI-H929)?
**A.** Dose-dependent effect

**Q.** What about the Drug metabolism (Cytochrome P450 2C8) of the same molecule?
**A.** Metabolite_Detected

**Q.** And the Activity (SU-DHL-1)?
**A.** Active

**Q.** What about the Activity (Daudi) of the same molecule?
**A.** Active

**Q.** What about the Activity (NOMO-1) of the same molecule?
**A.** Active

**Q.** And the Activity (MINO)?
**A.** Active

**Q.** And the Activity (OCI-AML2)?
**A.** Active

**Q.** What about the clearance [5] of the same molecule?
**A.** 6 mL/min/kg

**Q.** What about the inhibition in vivo at 12.5 mg/kg (AMO1 [6]) of the same molecule?
**A.** 112%

**Q.** And the Activity (MOLM-13)?
**A.** Active

**Q.** What about the inhibition in vivo at […] (AMO1 [7]) of the same molecule?
**A.** 190%

**Q.** What about the inhibition in vivo at 12.5 mg/kg (AMO1 [8]) of the same molecule?
**A.** 108%

**Q.** What about the half-life [9] of the same molecule?
**A.** 5 h

**Q.** And the Activity (AMO1 [10])?
**A.** 115.8%

**Q.** What about the Activity (SUD4) of the same molecule?
**A.** Active

**Q.** And the Activity (HuT78)?
**A.** Active

**Q.** And the Activity (OCI-Ly7)?
**A.** Active

**Q.** What about the Activity [11] of the same molecule?
**A.** inactive

**Q.** What about the Activity (AMO1 [12]) of the same molecule?
**A.** 89.1%

**Q.** What about the Activity (AMO1 [13]) of the same molecule?
**A.** Dose-dependent effect

**Q.** And the Activity [14]?
**A.** inactive

**Q.** What about the Activity (HL-60) of the same molecule?
**A.** Active

**Q.** What about the Time (AMO1 [15]) of the same molecule?
**A.** 38 days

**Q.** What about the Fu [16] of the same molecule?
**A.** 0.05%
